Active and inactive are the calls of the source. The calls are words filed in the database; no cut-off is given here.
Key:
[1] = target: T1, Inhibitor of nuclear factor kappa-B kinase subunit alpha (Mus musculus) (UniProt Q60680); test: Inhibition of LPS-induced IkappaBalpha phosphorylation in C57BL/6 mouse alveolar macrophages measured up to 120 mins by Western blot analysis
T1 sequence (whole entry): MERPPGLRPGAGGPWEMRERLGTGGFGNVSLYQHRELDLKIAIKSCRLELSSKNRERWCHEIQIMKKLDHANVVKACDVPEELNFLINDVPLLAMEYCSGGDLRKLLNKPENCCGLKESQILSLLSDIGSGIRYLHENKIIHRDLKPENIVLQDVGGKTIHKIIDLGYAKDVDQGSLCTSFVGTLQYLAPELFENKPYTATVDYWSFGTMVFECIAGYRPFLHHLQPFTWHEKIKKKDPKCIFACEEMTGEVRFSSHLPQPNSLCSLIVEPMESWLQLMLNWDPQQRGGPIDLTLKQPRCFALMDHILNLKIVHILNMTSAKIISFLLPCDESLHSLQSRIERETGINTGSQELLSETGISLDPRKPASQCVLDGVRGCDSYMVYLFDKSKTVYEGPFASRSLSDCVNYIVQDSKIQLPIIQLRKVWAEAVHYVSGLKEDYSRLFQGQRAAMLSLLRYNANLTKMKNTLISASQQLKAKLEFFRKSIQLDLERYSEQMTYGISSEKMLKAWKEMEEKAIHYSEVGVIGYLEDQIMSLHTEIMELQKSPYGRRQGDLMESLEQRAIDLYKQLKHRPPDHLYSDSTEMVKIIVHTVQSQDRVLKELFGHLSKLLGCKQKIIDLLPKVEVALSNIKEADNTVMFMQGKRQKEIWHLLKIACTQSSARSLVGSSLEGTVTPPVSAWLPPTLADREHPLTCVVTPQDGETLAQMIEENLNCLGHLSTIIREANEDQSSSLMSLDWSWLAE

MEF [2] = test: Effect on TNF-induced RANTES mRNA expression in MEF by Northern blot analysis; assay type: functional, cell-based; conditions: Mus musculus
Epithelial cell [3] = test: Induction of apoptosis in TNF-stimulated human bronchial epithelial cells assessed as PARP cleavage after 2 hrs by Western blot analysis; assay type: functional, cell-based
Summary of the method: (§1)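 WI38 lung fibroblasts and bronchial epithelial cells were stimulated for 2 hours. The same Western blot was probed for PARP cleavage, total IκBα and phosphorylated IκBα.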

[4] = target: T2, Inhibitor of nuclear factor kappa-B kinase subunit alpha (Homo sapiens) (UniProt O15111); test: Inhibition of LPS-induced IkappaBalpha phosphorylation in human THP1 cells measured up to 120 mins by Western blot analysis; assay type: cell-based; conditions: THP-1
T2 sequence (whole entry): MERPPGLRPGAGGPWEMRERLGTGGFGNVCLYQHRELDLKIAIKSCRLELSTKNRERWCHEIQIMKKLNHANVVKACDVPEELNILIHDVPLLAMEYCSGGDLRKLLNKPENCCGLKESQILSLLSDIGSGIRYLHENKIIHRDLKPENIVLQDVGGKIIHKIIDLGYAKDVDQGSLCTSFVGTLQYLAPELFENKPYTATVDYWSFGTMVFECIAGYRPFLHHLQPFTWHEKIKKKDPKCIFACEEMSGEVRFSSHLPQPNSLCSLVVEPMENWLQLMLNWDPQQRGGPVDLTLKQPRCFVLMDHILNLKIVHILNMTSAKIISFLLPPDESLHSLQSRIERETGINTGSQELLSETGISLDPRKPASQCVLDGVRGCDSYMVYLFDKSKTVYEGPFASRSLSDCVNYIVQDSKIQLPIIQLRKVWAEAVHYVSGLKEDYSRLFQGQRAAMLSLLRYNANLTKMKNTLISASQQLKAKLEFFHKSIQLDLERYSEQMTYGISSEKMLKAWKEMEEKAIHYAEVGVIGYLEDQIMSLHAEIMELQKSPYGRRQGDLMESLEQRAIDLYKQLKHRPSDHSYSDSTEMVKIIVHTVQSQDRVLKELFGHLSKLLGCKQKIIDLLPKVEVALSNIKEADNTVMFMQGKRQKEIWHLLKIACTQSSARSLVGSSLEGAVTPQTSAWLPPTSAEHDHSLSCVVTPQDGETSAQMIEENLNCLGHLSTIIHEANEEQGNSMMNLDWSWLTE

Macrophage [5] = test: Inhibition of LPS-induced IkappaBalpha mRNA expression in mouse C57BL/6 mouse alveolar macrophages up to 50 uM by Northern blot analysis; assay type: functional, cell-based
Epithelial cell [6] = test: Inhibition of TNF-induced IkappaBalpha expression in human bronchial epithelial cells up to 120 mins by Western blot analysis; assay type: functional, cell-based
BMDM [7] = test: Inhibition of heat-killed Staphylococcus aureus-induced TNF mRNA expression in mouse BMDM by Northern blot analysis; assay type: functional, cell-based
[8] = target: T2, Inhibitor of nuclear factor kappa-B kinase subunit alpha (Homo sapiens); test: Inhibition of IkappaBalpha phosphorylation in human WI38 cells assessed after 2 hrs by Western blot analysis; assay type: cell-based; conditions: WI-38; summary of the method: as §1
BMDM [9] = test: Inhibition of heat-killed Staphylococcus aureus-induced IL1-beta mRNA expression in mouse BMDM by Northern blot analysis; assay type: functional
[10] = target: T1, Inhibitor of nuclear factor kappa-B kinase subunit alpha (Mus musculus); test: Inhibition of LPS-induced IkappaBalpha phosphorylation in mouse BMDM measured up to 120 mins by Western blot analysis
MEF [11] = test: Inhibition of LPS-induced MCP-1 mRNA expression in MEF after 90 mins by Northern blot analysis; assay type: functional, cell-based; conditions: Mus musculus
Macrophage [12] = test: Inhibition of LPS-induced c-jun mRNA expression in mouse alveolar macrophages after 90 mins by Northern blot analysis; assay type: functional, cell-based
[13] = target: T2, Inhibitor of nuclear factor kappa-B kinase subunit alpha (Homo sapiens); test: Inhibition of IkappaBalpha in human bronchial epithelial cells assessed after 2 hrs by Western blot analysis; assay type: cell-based; conditions: Epithelial cell; summary of the method: as §1
BMDM [14] = test: Inhibition of LPS-induced IP-10 mRNA expression in mouse BMDM up to 3 hrs by Northern blot analysis; assay type: functional, cell-based
BMDM [15] = test: Inhibition of LPS-induced RANTES mRNA expression in mouse BMDM up to 3 hrs by Northern blot analysis; assay type: functional, cell-based
Blood = test: Inhibition of LPS-induced TNF production in human whole blood after 3 hrs; assay type: functional, tissue-based
BMDM [16] = test: Inhibition of LPS-induced IkBbeta degradation in mouse BMDM treated 2 hrs after LPS challenge measured up to 120 mins by Western blot analysis; assay type: functional, cell-based
Macrophage [17] = test: Inhibition of LPS-induced IkappaBalpha mRNA expression in mouse alveolar macrophages after 90 mins by Northern blot analysis; assay type: functional, cell-based
Mus musculus [18] = species: Mus musculus; test: Inhibition of LPS-induced IKK activity in mouse BMDM assessed as GST-IkappaBalpha phosphorylation after 5 mins by immunoprecipitation kinase assay
[19] = target: MAP kinase p38 (Mus musculus) (UniProt P47811+O08911+Q9WUI1+Q9Z1B7); test: Inhibition of LPS-induced p38 phosphorylation in mouse BMDM measured up to 120 mins by Western blot analysis
WI-38 = test: Induction of apoptosis in TNF-stimulated human WI38 fibroblast assessed as PARP cleavage after 2 hrs by Western blot analysis; assay type: functional, cell-based; summary of the method: as §1
MEF [20] = test: Inhibition of LPS-induced IP-10 mRNA expression in MEF after 90 mins by Northern blot analysis; assay type: functional, cell-based; conditions: Mus musculus
THP-1 = test: Inhibition of LPS-induced IkappaBalpha expression in human THP1 cells measured up to 120 mins by Western blot analysis; assay type: functional, cell-based
Mus musculus [21] = species: Mus musculus; test: Inhibition of IKK activity in LPS-induced mouse BMDM assessed as reduction in phosphorylation of RelA treated 2 hrs after LPS challenge measured up to 120 mins by immunoblot analysis

SMILES: CCCCCCCCCC(=O)CC(=O)N[C@H]1CCOC1=O
- Activity [1]: Active
- Activity (MEF [2]): Active
- Activity (Epithelial cell [3]): Active
- Activity [4]: Active
- Activity (Macrophage [5]): Active
- Activity (Epithelial cell [6]): Active
- Activity (BMDM [7]): Active
- Activity [8]: Active
- Activity (BMDM [9]): Active
- Activity [10]: Active
- Activity (MEF [11]): Dose-dependent effect
- Activity (Macrophage [12]): Dose-dependent effect
- Activity [13]: Active
- Activity (BMDM [14]): Dose-dependent effect
- Activity (BMDM [15]): Dose-dependent effect
- Activity (Blood): Active
- Activity (BMDM [16]): Active
- Activity (Macrophage [17]): Dose-dependent effect
- Activity (Mus musculus [18]): Active
- Activity [19]: inactive
- Activity (WI-38): Active
- Activity (MEF [20]): Dose-dependent effect
- Activity (THP-1): Active
- Activity (Mus musculus [21]): Active

From ChEMBL document CHEMBL1152866, “Modulation of gene expression via disruption of NF-kappaB signaling by a bacterial small molecule” (Science, 2008)
